pIC50: −log10 of the molar value. The source made the active and inactive calls. The rule behind the calls is not given here.
Tests used:
[1] = Antiproliferative activity against DBA/2J mouse Friend erythroleukemia cells after 3 days by cell counter; assay type: functional, cell-based; conditions: Leukemia cell, 72 h
In short: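 Log-phase suspension cultures in DMEM with 10% fetal calf serum, penicillin/streptomycin, 37 °C, 10% CO2, seeded at 10^5 cells/mL. Continuous exposure to a range of concentrations for 3 days. Water-insoluble agents given in ethanol (final ≤0.125%). Cells counted by Coulter counter. IC50 is the concentration giving 50% inhibition of multiplication versus vehicle-treated controls.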

[2] = system: Leukemia cell; test: Antitumor activity against DBA/2J mouse Friend erythroleukemia cells allografted ip dosed DBA/2 mouse assessed as increase in host survival time administered on days 1, 2 and 3 after tumor transplantation; assay type: functional, organism-based
[3] = Inhibition of bis(acetyl)diaminopentane-induced cell differentiation in DBA/2J mouse Friend erythroleukemia cells assessed as proportion of hemoglobin containing cells at 1 mM after 3 days by benzidine peroxide staining (reference value: 82.2 +/- 2.4%); assay type: functional; conditions: Leukemia cell, 72 h
[4] = Inhibition of cell growth of DBA/2J mouse Friend erythroleukemia cells at 1 mM after 3 days in presence of bis(acetyl)diaminopentane; assay type: functional; conditions: Leukemia cell, 72 h
In short: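 Log-phase Friend erythroleukemia cells (DBA/2J origin) were seeded at 10⁵ cells/mL in DMEM plus 10% fetal calf serum at 37 °C under 10% CO₂. Analogue at 1 mM was combined with the inducer bis(acetyl)diaminopentane at 4.5 mM. After 3 days, cell numbers were counted with a Coulter counter to give percent cytostasis.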

[5] = Toxicity in ip dosed BDF1 mouse assessed as animal killed administered as single dose; conditions: in vivo
[6] = system: Leukemia cell; test: Induction of cell differentiation in DBA/2J mouse Friend erythroleukemia cells assessed as proportion of hemoglobin containing cells at IC50 concentration for antiproliferative effect after 3 days by benzidine peroxide staining; assay type: functional, cell-based
In short: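 Exponentially growing cells seeded at 10^5 cells/mL in DMEM with 10% fetal calf serum at 37 °C and 10% CO2, incubated 3 days with the analogue. Ethanol vehicle final ≤0.125%. Hemoglobin-containing cells scored by benzidine peroxide stain. Controls received no drug or the inducer bis(acetyl)diaminopentane.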

[7] = Inhibition of cell growth of DBA/2J mouse Friend erythroleukemia cells at 4 uM after 3 days in presence of bis(acetyl)diaminopentane; assay type: functional; conditions: Leukemia cell, 72 h
In short: (§1)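 Exponentially growing cells seeded at 10^5 cells/mL, exposed for 3 days to 4.5 mM bis(acetyl)diaminopentane together with the analogue. Cell numbers counted by Coulter counter. Cytostasis expressed relative to untreated control cultures.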

[8] = Inhibition of cell growth of DBA/2J mouse Friend erythroleukemia cells at 0.4 mM after 3 days in presence of bis(acetyl)diaminopentane; assay type: functional; conditions: Leukemia cell, 72 h; in short: as §1
[9] = Bis(acetyl)diaminopentane-induced cell differentiation in DBA/2J mouse Friend erythroleukemia cells assessed as proportion of hemoglobin containing cells at 0.4 mM after 3 days by benzidine peroxide staining (reference value: 82.2 +/- 2.4%); conditions: Leukemia cell, 72 h

Row | Structure (SMILES) | pIC50 [1] | Activity [2] | inhibition at 1000 µM [3] [%] | inhibition at 1000 µM [4] [%] | LD50 [5] [µmol/kg] | Activity [6] | inhibition at 4 µM [7] [%] | inhibition at 400 µM [8] [%] | benzidine-positive cells % at 400 µM [9] [%]
1 | CC(=O)N[C@H]1[C@H](OC(C)=O)O[C@H](COC(C)=O)[C@@H](OC(C)=O)[C@@H]1OC(C)=O | 3.40 | inactive |  |  |  |  |  |  | 
2 | O=C(CF)N[C@@H]1[C@@H](O)[C@H](O)[C@@H](CO)O[C@H]1O | 3.00 | inactive | 69.5 | 83 | 180 | inactive |  |  | 
3 | CC(=O)OC[C@H]1O[C@@H](OC(C)=O)[C@H](NC(=O)CBr)[C@@H](OC(C)=O)[C@@H]1OC(C)=O | 5.52 | inactive |  |  | 210 | inactive |  |  | 
4 | CC(=O)OC[C@H]1O[C@@H](OC(C)=O)[C@H](NC(=O)CCl)[C@@H](OC(C)=O)[C@H]1OC(C)=O | 4.82 | inactive |  |  | 670 | inactive |  |  | 
5 | CC(=O)OC[C@H]1O[C@@H](OC(C)=O)[C@H](NC(=O)CBr)[C@@H](OC(C)=O)[C@H]1OC(C)=O | 5.40 | inactive |  |  | 220 | inactive | 83 |  | 
6 | O=C(CCl)N[C@@H]1[C@@H](O)[C@@H](O)[C@@H](CO)O[C@H]1O |  | inactive |  |  | 1500 |  |  |  | 
7 | CC(=O)OC[C@H]1O[C@@H](OC(C)=O)[C@H](NC(=O)CCl)[C@@H](OC(C)=O)[C@@H]1OC(C)=O | 5.10 | inactive |  |  | 940 | inactive |  |  | 
8 | CC(=O)OC[C@H]1O[C@@H](OC(C)=O)[C@H](NC(=O)CF)[C@@H](OC(C)=O)[C@@H]1OC(C)=O | 4.22 | inactive |  |  | 170 | inactive |  |  | 
9 | O=C(O)CF [FLUOROACETATE] |  | inactive |  |  | 100 |  |  |  | 
10 | O=C(CF)N[C@@H]1[C@@H](O)[C@@H](O)[C@@H](CO)O[C@H]1O |  | inactive |  |  | 740 |  |  |  | 
11 | O=C(CBr)N[C@@H]1[C@@H](O)[C@@H](O)[C@@H](CO)O[C@H]1O |  | inactive |  |  | 1700 |  |  |  | 
12 | O=C(CCl)N[C@@H]1[C@@H](O)[C@H](O)[C@@H](CO)O[C@H]1O | 3.40 | inactive |  |  | 2000 | inactive |  | 83 | 24
13 | CC(=O)OC[C@H]1O[C@@H](OC(C)=O)[C@H](NC(=O)CF)[C@@H](OC(C)=O)[C@H]1OC(C)=O | 4.22 | inactive |  |  | 980 | inactive |  |  | 
14 | O=C(CBr)N[C@@H]1[C@@H](O)[C@H](O)[C@@H](CO)O[C@H]1O |  | inactive |  |  | > 2400 |  |  |  | 
15 | NC(=O)CCl | 3.70 | inactive |  |  |  |  |  |  | 

Source: ChEMBL document CHEMBL3244342, “Haloacetamido analogues of 2-amino-2-deoxy-D-glucose and 2-amino-2-deoxy-D-galactose. Syntheses and effects on the Friend murine erythroleukemia” (J Med Chem, 1978)
